# Test results taken from ChEMBL document CHEMBL3421541, “Benzaldehyde Schiff bases regulation to the metabolism, hemolysis, and virulence genes expression in vitro and their structure-microbicidal activity relationship” (2015).
# Calls of active or inactive are those of the source.
# Assays:
# Escherichia coli [1] = assay: Antibacterial activity against Escherichia coli assessed as growth inhibition at 100 umol/L after 8 hrs by ELISA plate reader analysis relative to control; type: functional; conditions: read-out: GI
# Procedure, shortened: (§1)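 Bacteria were seeded at 1×10^5 CFU/mL in LB, and compound was added to 100 µmol/L final. Compounds came from DMSO stock, with DMSO ≤1% (v/v) final. Cultures were shaken at 37 °C for 8 h and read at OD450. Inhibition % = (OD vehicle control − OD sample)/OD vehicle control × 100. Values are the mean of three independent experiments.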
# Staphylococcus aureus [2] = assay: Antibacterial activity against Staphylococcus aureus assessed as growth inhibition at 100 umol/L after 8 hrs by ELISA plate reader analysis relative to control; type: functional; conditions: read-out: GI; procedure, shortened: as §1
# Staphylococcus aureus [3] = assay: Antibacterial activity against Staphylococcus aureus assessed as lowest concentration required to reduce growth by 1% after 8 hrs by ELISA plate reader analysis relative to control; type: functional
# Procedure, shortened: (§2)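 MBC was found by broth microdilution. Inocula of 1×10^5 CFU/mL in LB were shaken at 37 °C with a series of compound concentrations, then read at OD450. MBC was defined as the lowest concentration reducing growth by 1% versus the inoculum control. Three independent experiments were run.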
# Staphylococcus aureus [4] = assay: Upregulation of hla gene expression in Staphylococcus aureus at 50 umol/L after 8 hrs by real-time RT-PCR analysis relative to control; type: functional, organism-based
# Procedure, shortened: (§3)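 S. aureus ATCC 25923 at 2×10^7 CFU/mL in LB was exposed to 50 µmol/L compound, or LB alone, for 8 h at 37 °C. Total RNA was analysed by TaqMan real-time RT-PCR or semi-quantitative RT-PCR, normalised to gyrB. Fold change is versus time-matched medium-only cultures, with data pooled from three experiments.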
# Staphylococcus aureus [5] = assay: Upregulation of hla gene expression in Staphylococcus aureus at 50 umol/L after 8 hrs by semi-quantitative RT-PCR analysis relative to control; type: functional, organism-based; procedure, shortened: as §3
# Staphylococcus aureus [6] = assay: Downregulation of mecA gene expression in Staphylococcus aureus at 50 umol/L after 8 hrs by real-time RT-PCR analysis relative to control; type: functional; procedure, shortened: as §3
# Staphylococcus aureus [7] = assay: Downregulation of mecA gene expression in Staphylococcus aureus at 50 umol/L after 8 hrs by semi-quantitative RT-PCR analysis relative to control; type: functional; procedure, shortened: as §3
# Staphylococcus aureus [8] = assay: Downregulation of saeR gene expression in Staphylococcus aureus at 50 umol/L after 8 hrs by real-time RT-PCR analysis relative to control; type: functional, organism-based; procedure, shortened: as §3
# Staphylococcus aureus [9] = assay: Downregulation of saeR gene expression in Staphylococcus aureus at 50 umol/L after 8 hrs by semi-quantitative RT-PCR analysis relative to control; type: functional, organism-based; procedure, shortened: as §3
# Bacillus subtilis [10] = assay: Antibacterial activity against Bacillus subtilis assessed as growth inhibition at 100 umol/L after 8 hrs by ELISA plate reader analysis relative to control; type: functional; conditions: read-out: GI; procedure, shortened: as §1
# Escherichia coli [11] = assay: Antibacterial activity against Escherichia coli assessed as lowest concentration required to reduce growth by 1% after 8 hrs by ELISA plate reader analysis relative to control; type: functional; procedure, shortened: as §2
# Escherichia coli [12] = assay: Downregulation of cysB gene expression in Escherichia coli at 50 umol/L after 8 hrs by real-time RT-PCR analysis relative to control; type: functional, organism-based
# Procedure, shortened: (§4)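 E. coli at 2×10^7 CFU/mL in LB was exposed to 50 µmol/L compound, or LB alone, for 8 h at 37 °C. Total RNA was then analysed by TaqMan real-time RT-PCR or semi-quantitative RT-PCR. Transcripts were normalised to gapA. Fold change is relative to time-matched medium-only cultures.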
# Escherichia coli [13] = assay: Downregulation of cysB gene expression in Escherichia coli at 50 umol/L after 8 hrs by semi-quantitative RT-PCR analysis relative to control; type: functional, organism-based; procedure, shortened: as §4
# Escherichia coli [14] = assay: Downregulation of tsh gene expression in Escherichia coli at 50 umol/L after 8 hrs by real-time RT-PCR analysis relative to control; type: functional, organism-based; procedure, shortened: as §4
# Escherichia coli [15] = assay: Downregulation of IroD gene expression in Escherichia coli at 50 umol/L after 8 hrs by real-time RT-PCR analysis relative to control; type: functional, organism-based; procedure, shortened: as §4
# Escherichia coli [16] = assay: Downregulation of tsh gene expression in Escherichia coli at 50 umol/L after 8 hrs by semi-quantitative RT-PCR analysis relative to control; type: functional, organism-based; procedure, shortened: as §4
# Escherichia coli [17] = assay: Downregulation of IroD gene expression in Escherichia coli at 50 umol/L after 8 hrs by semi-quantitative RT-PCR analysis relative to control; type: functional, organism-based; procedure, shortened: as §4
# Bacillus subtilis [18] = assay: Antibacterial activity against Bacillus subtilis assessed as lowest concentration required to reduce growth by 1% after 8 hrs by ELISA plate reader analysis relative to control; type: functional; procedure, shortened: as §2
# Bacillus subtilis [19] = assay: Downregulation of yqhC gene expression in Bacillus subtilis at 50 umol/L after 8 hrs by real-time RT-PCR analysis relative to control; type: functional, organism-based
# Procedure, shortened: as §3, with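 “B. subtilis” for “S. aureus”, “6051” for “25923”, “16sRNA.” for “gyrB.”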
# Bacillus subtilis [20] = assay: Downregulation of yqhC gene expression in Bacillus subtilis at 50 umol/L after 8 hrs by semi-quantitative RT-PCR analysis relative to control; type: functional, organism-based
# Procedure, shortened: as §3, with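 “B. subtilis” for “S. aureus”, “6051” for “25923”, “16sRNA.” for “gyrB.”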
# Bacillus subtilis [21] = assay: Downregulation of yhdP gene expression in Bacillus subtilis at 50 umol/L after 8 hrs by real-time RT-PCR analysis relative to control; type: functional, organism-based
# Procedure, shortened: as §3, with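 “B. subtilis” for “S. aureus”, “6051” for “25923”, “16sRNA.” for “gyrB.”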
# Bacillus subtilis [22] = assay: Downregulation of yhdP gene expression in Bacillus subtilis at 50 umol/L after 8 hrs by semi-quantitative RT-PCR analysis relative to control; type: functional, organism-based
# Procedure, shortened: as §3, with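 “B. subtilis” for “S. aureus”, “6051” for “25923”, “16sRNA.” for “gyrB.”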
# Bacillus subtilis [23] = assay: Downregulation of yhdT gene expression in Bacillus subtilis at 50 umol/L after 8 hrs by real-time RT-PCR analysis relative to control; type: functional, organism-based
# Procedure, shortened: as §3, with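 “B. subtilis” for “S. aureus”, “6051” for “25923”, “16sRNA.” for “gyrB.”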
# Bacillus subtilis [24] = assay: Downregulation of yhdT gene expression in Bacillus subtilis at 50 umol/L after 8 hrs by semi-quantitative RT-PCR analysis relative to control; type: functional, organism-based
# Procedure, shortened: as §3, with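 “B. subtilis” for “S. aureus”, “6051” for “25923”, “16sRNA.” for “gyrB.”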
# Bacillus subtilis [25] = assay: Downregulation of yqhB gene expression in Bacillus subtilis at 50 umol/L after 8 hrs by real-time RT-PCR analysis relative to control; type: functional, organism-based
# Procedure, shortened: as §3, with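 “B. subtilis” for “S. aureus”, “6051” for “25923”, “16sRNA.” for “gyrB.”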
# Bacillus subtilis [26] = assay: Downregulation of yqhB gene expression in Bacillus subtilis at 50 umol/L after 8 hrs by semi-quantitative RT-PCR analysis relative to control; type: functional, organism-based
# Procedure, shortened: as §3, with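 “B. subtilis” for “S. aureus”, “6051” for “25923”, “16sRNA.” for “gyrB.”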
# Bacillus subtilis [27] = assay: Downregulation of yugS gene expression in Bacillus subtilis at 50 umol/L after 8 hrs by real-time RT-PCR analysis relative to control; type: functional, organism-based
# Procedure, shortened: as §3, with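 “B. subtilis” for “S. aureus”, “6051” for “25923”, “16sRNA.” for “gyrB.”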
# Bacillus subtilis [28] = assay: Downregulation of yugS gene expression in Bacillus subtilis at 50 umol/L after 8 hrs by semi-quantitative RT-PCR analysis relative to control; type: functional, organism-based
# Procedure, shortened: as §3, with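 “B. subtilis” for “S. aureus”, “6051” for “25923”, “16sRNA.” for “gyrB.”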
structure (smiles),measurement,setting,value
CC(C)(C)c1cc(/C=N/NC(=O)c2ccncc2)c(O)c(C(C)(C)C)c1,inhibition of growth at 100 µM,Escherichia coli [1],13.4%
same,inhibition of growth at 100 µM,Staphylococcus aureus [2],95.5%
same,MBC,Staphylococcus aureus [3],3.1 µM
same,Activity,Staphylococcus aureus [4],Active
same,Activity,Staphylococcus aureus [5],Active
same,fold change (FC),Staphylococcus aureus [6],2
same,fold change (FC),Staphylococcus aureus [7],2
same,Activity,Staphylococcus aureus [8],Active
same,Activity,Staphylococcus aureus [9],Active
O=C(O)[C@H](Cc1ccc(O)cc1)/N=C/c1ccccc1O,inhibition of growth at 100 µM,Escherichia coli [1],96%
same,inhibition of growth at 100 µM,Bacillus subtilis [10],4.38%
same,MBC,Escherichia coli [11],1.6 µM
same,Activity,Escherichia coli [12],Active
same,Activity,Escherichia coli [13],Active
same,Activity,Escherichia coli [14],Active
same,Activity,Escherichia coli [15],Active
same,Activity,Escherichia coli [16],Active
same,Activity,Escherichia coli [17],Active
O=C(COc1ccc(Cl)cc1)N/N=C/c1ccccc1O,inhibition of growth at 100 µM,Escherichia coli [1],0.23%
O=C(COc1ccc(Cl)cc1)N/N=C/c1cc(Cl)ccc1O,inhibition of growth at 100 µM,Escherichia coli [1],3.08%
same,inhibition of growth at 100 µM,Bacillus subtilis [10],83.2%
same,MBC,Bacillus subtilis [18],10.8 µM
same,Activity,Bacillus subtilis [19],Active
same,Activity,Bacillus subtilis [20],Active
same,Activity,Bacillus subtilis [21],Active
same,Activity,Bacillus subtilis [22],Active
same,Activity,Bacillus subtilis [23],Active
same,Activity,Bacillus subtilis [24],Active
same,Activity,Bacillus subtilis [25],Active
same,Activity,Bacillus subtilis [26],Active
same,Activity,Bacillus subtilis [27],Active
same,Activity,Bacillus subtilis [28],Active
CC1(C)S[C@@H]2[C@H](NC(=O)[C@H](N)c3ccccc3)C(=O)N2[C@H]1C(=O)O [AMPICILLIN],inhibition of growth at 100 µM,Escherichia coli [1],99.3%
same,MBC,Escherichia coli [11],1.8 µM
